Bioassay records deposited in PubChem by several laboratories.
tolC growth inh – E. coli tolC mutant growth inhibition; E. coli BW25113 tolC mutant growth, OD615; growth inhibition, % at 10 µM (by protocol); 65,000 compounds, 2.2% hits; AID 573;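 active = growth inhibition at or above a cutoff equal to the mean over every tested compound plus 3 SD, cut at about 60% in these data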;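 also: growth measured after 20 h incubation at 37 °C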
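Test system: tolC-deleted E. coli BW25113; medium: LB with kanamycin 50 µg/mL; compound: single-point testing at 10 µM; incubation: 20 h compound exposure of bacteria at 37 °C; signal: OD at 615 nm; evaluation: growth inhibition in percent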
H69AR inhibit – growth inhibitors of human H69AR lung tumor cells; H69AR lung tumor viability, ATP luminescence, 72 h; hits give low values; viability, % at 10 µM; 85,000 compounds, 6% hits; AID 598;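 active = viability at or below 40%; inactive = viability above 40%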;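 also: multidrug resistant small cell line overexpressing MRP-1 efflux transporter; 100% = mean luminescence of untreated control wells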
Jurkat viability – cytotoxicity toward Jurkat cells | Jurkat E6.1 viability, ATP luminescence, 48 h | inhibition, % at 4 µM | 56,000 compounds, 1.2% hits | AID 463;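 active = inhibition above the mean inhibition of all tested compounds plus 3 SD, cut at about 28% in these data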
HUVEC inhibit – inhibitors of human endothelial cell proliferation; 86,000 compounds, 1.1% hits; AID 648; viability, % at 10 µM (by protocol); HUVEC proliferation, CellTiter-Glo luminescence, 72 h; hits give low values;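 active = viability at or below 30%; inactive = viability above 30%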;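 also: 100% = median luminescence of DMSO-only cell control wells on each plate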
Fibroblast inh – blocks proliferation of human lung fibroblasts; AID 719; LL 47 human lung fibroblast viability, ATP luminescence; hits give low values; viability, % at 10 µM; 85,000 compounds, 1.1% hits;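 active = viability at or below 50% in the single dose screen; inactive = viability above 50%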;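 also: compound exposure lasted 72 h before the ATP readout; 100% = median luminescence of untreated cell-only wells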
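Material: human lung fibroblast line LL 47, low passage; Evaluation: viability percentage against median untreated-cell control; Buffer or medium: 15% FBS in IMEM; Incubation: 72 h compound exposure at 37 °C after overnight plating; Dosing: 0.1% DMSO in all compound wells; Measured by: CellTiter-Glo luminescence.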
Ecoli WT expand – E. coli BW25113 growth inhibition, expanded screen | OD600 absorbance | growth inhibition, % at 100 µM | 98,000 compounds, 0.15% hits;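 active = growth inhibition above about 50% at one test dose, limit read from the data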;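 also: growth measured after 20 h incubation at 37 °C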
An asterisk follows results filed as active. This is a sample that favours compounds with a hit; in the whole collection about 6.4% have one here.

`CCN1CCN(c2ncnc3c2oc2nc(C(C)C)c4c(c23)CCC4)CC1` gave H69AR inhibit 63.9, Jurkat viability 8.6, HUVEC inhibit 88.2 and Fibroblast inh 98.4.
For COc1ccc(CC(=O)Nc2ccc(-c3noc(-c4ccccc4OC)n3)cc2)cc1 the results were H69AR inhibit 16.9*, HUVEC inhibit 26.0*, Fibroblast inh 66.0 and Ecoli WT expand -3.0.
Screening O=C(Nc1ncc(Br)s1)C(Cc1ccccc1)n1cccc1 (configuration not stated) returned tolC growth inh 96.5*, H69AR inhibit 71.2, Jurkat viability -0.1, HUVEC inhibit 46.3, Fibroblast inh 88.0 and Ecoli WT expand 12.0.
`COc1cc(OC)c(NC(=O)c2ccco2)cc1Cl` gave tolC growth inh 0.7, H69AR inhibit 90.3, Jurkat viability 0.0, HUVEC inhibit 105.4, Fibroblast inh 92.0 and Ecoli WT expand 4.0.
For CCCNS(=O)(=O)c1ccc(OCC(=O)N2CCOCC2)cc1 the results were H69AR inhibit 105.3, HUVEC inhibit 90.0 and Fibroblast inh 98.5.
For CN(Cc1ccccc1)S(=O)(=O)c1ccc(S(=O)(=O)N(Cc2ccc(F)cc2)C2CCCC2)cc1 the results were H69AR inhibit 32.0*, HUVEC inhibit 87.0, Fibroblast inh 99.4 and Ecoli WT expand -17.0.
`Cc1ccc(C(=O)c2cc3ccccc3o2)cc1` gave H69AR inhibit 84.2, HUVEC inhibit 107.2, Fibroblast inh 106.1 and Ecoli WT expand 5.0.
Screening COc1ccccc1C(=O)N1CCN(c2cccc(Cl)c2)CC1 returned tolC growth inh 7.0, H69AR inhibit 58.4, HUVEC inhibit 50.3, Fibroblast inh 46.4* and Ecoli WT expand 5.0.
Screening c1coc(CN(Cc2ccco2)c2ncnc3c2oc2ccccc23)c1 returned H69AR inhibit 22.1*, HUVEC inhibit 56.4 and Fibroblast inh 83.7.
`CCOc1ccc(N2CC(C(=O)Nc3ccccc3F)CC2=O)cc1` (configuration not stated) gave tolC growth inh -10.1, H69AR inhibit 88.3, HUVEC inhibit 94.0, Fibroblast inh 92.7 and Ecoli WT expand 0.0.
`Cc1cnc(NC(=O)CSc2nnc(Cc3ccccc3)n2C)s1` gave tolC growth inh 0.3, H69AR inhibit 84.0, Jurkat viability -3.7, HUVEC inhibit 89.2, Fibroblast inh 92.5 and Ecoli WT expand -2.0.
For Cc1c(Br)c([N+](=O)[O-])nn1C(C)C(=O)Nc1c(C)n(C)n(-c2ccccc2)c1=O (configuration not stated) the results were Ecoli WT expand 1.0.
`O=C(NCCN1CCOCC1)c1cc2cc(Cl)cc(Cl)c2oc1=O` gave H69AR inhibit 79.8, HUVEC inhibit 78.8 and Fibroblast inh 101.3.
For Cc1noc(C)c1S(=O)(=O)N1CCC(C(=O)NC2CCCc3ccccc32)CC1 (configuration not stated) the results were tolC growth inh -9.1, H69AR inhibit 97.3, HUVEC inhibit 101.3, Fibroblast inh 90.0 and Ecoli WT expand -5.0.
`N=c1n(Cc2ccccc2)c2ccccc2n1CC(O)c1ccccc1` (configuration not stated) gave tolC growth inh 43.9, H69AR inhibit 38.2*, Jurkat viability 0.7, HUVEC inhibit 89.3, Fibroblast inh 88.0 and Ecoli WT expand 7.0.
For Cc1ccc([N+](=O)[O-])cc1-c1[nH]c(-c2ccc(O)c(O)c2)nc1-c1ccccc1 the results were H69AR inhibit 10.4*, HUVEC inhibit 52.3, Fibroblast inh 80.4 and Ecoli WT expand 4.0.
Screening COc1ccccc1NC(=O)c1ccc(-c2ccc(Br)cc2)o1 returned H69AR inhibit 19.0*, HUVEC inhibit 55.5, Fibroblast inh 79.3 and Ecoli WT expand -10.0.
Screening NC(=O)c1c(NC(=O)CSc2nnc(-c3ccccc3)n2CC2CCCO2)sc2c1CCC2 (configuration not stated) returned tolC growth inh 0.5, H69AR inhibit 32.9*, Jurkat viability 4.1, HUVEC inhibit 94.7, Fibroblast inh 95.6 and Ecoli WT expand 4.0.
Cc1ccc(C(C(=O)NC2CCCC2)N(Cc2cccs2)C(=O)CNC(=O)c2cccs2)o1 (configuration not stated) was read as tolC growth inh 65.8*, Jurkat viability 2.0 and Ecoli WT expand -11.0.
CC1CN(S(=O)(=O)c2ccc(NC(=O)c3cc(-c4ccccc4O)n[nH]3)cc2)CC(C)O1 (configuration not stated) was read as tolC growth inh -2.0, H69AR inhibit 11.6*, Jurkat viability 53.8*, HUVEC inhibit 55.3, Fibroblast inh 73.9 and Ecoli WT expand -14.0.
Screening O=c1c2c([nH]c3ccc(Br)cc13)CCCC2 returned tolC growth inh 2.7, H69AR inhibit 67.8, Jurkat viability 10.8, HUVEC inhibit 101.5 and Fibroblast inh 94.2.
Screening Cc1onc(-c2c(F)cccc2Cl)c1C(=O)Nc1sc2c(c1C(N)=O)CCC2 returned H69AR inhibit 15.9*, HUVEC inhibit 69.8, Fibroblast inh 76.3 and Ecoli WT expand -18.0.
`Cc1cc(C)n(-c2nnc(C)n2/N=C/c2ccccc2OCc2ccccc2Cl)n1` gave tolC growth inh 22.5, H69AR inhibit 16.1*, Jurkat viability 2.1, HUVEC inhibit 60.8, Fibroblast inh 77.3 and Ecoli WT expand 10.0.
Screening CCC1CCc2c(sc3nc(SCC(=O)NCc4ccco4)n(-c4ccccc4)c(=O)c23)C1 (configuration not stated) returned H69AR inhibit 3.0*, HUVEC inhibit 37.6 and Fibroblast inh 64.3.
CN1CCCN(C(=O)Cc2c(Cl)cccc2Cl)c2nc3ccccc3nc21 was read as tolC growth inh 70.2*, H69AR inhibit 71.8, Jurkat viability 6.2, HUVEC inhibit 83.5, Fibroblast inh 98.9 and Ecoli WT expand -11.0.
`Cc1cc2nc(SCCOC(=O)Nc3ccc(Cl)cc3)nc(C)c2cc1C` gave Ecoli WT expand -10.0.
For COc1ccccc1Cc1nc(-c2ccc(Br)o2)no1 the results were tolC growth inh 60.9*, H69AR inhibit 96.3, Jurkat viability -2.1, HUVEC inhibit 98.7, Fibroblast inh 95.1 and Ecoli WT expand 6.0.
Screening Cc1ccc(Cn2ccc(NC(=O)c3cc4nc(-c5ccco5)cc(C(F)(F)F)n4n3)n2)cc1 returned H69AR inhibit 35.1*, HUVEC inhibit 68.4, Fibroblast inh 66.9 and Ecoli WT expand -4.0.
CN(CC(=O)Nc1ccc(C#N)cc1)Cc1ccc(Cl)cc1 was read as tolC growth inh 17.3, H69AR inhibit 97.5, Jurkat viability -1.2, HUVEC inhibit 96.1, Fibroblast inh 101.7 and Ecoli WT expand 23.0.
`c1ccc(CSc2nnc(-c3c[nH]c4ccccc34)o2)cc1` gave tolC growth inh -2.0, H69AR inhibit 96.7, Jurkat viability -0.6, HUVEC inhibit 27.2*, Fibroblast inh 106.2 and Ecoli WT expand -11.0.
O=C(Nc1nnc(-c2cccs2)o1)c1cccc(F)c1 was read as tolC growth inh 100.0*, H69AR inhibit 103.4, Jurkat viability 74.6*, HUVEC inhibit 50.7 and Fibroblast inh 64.4.
For CCC1CCc2c(sc(NC(=O)CSc3nc(-c4ccco4)cc(C(F)(F)F)n3)c2C#N)C1 (configuration not stated) the results were H69AR inhibit 92.3, HUVEC inhibit 86.7, Fibroblast inh 96.6 and Ecoli WT expand -10.0.
